Measurements from ChEMBL document CHEMBL4000145, “Discovery and Optimization of a Porcupine Inhibitor” (J Med Chem, 2015).
Converted amounts (≈) assume the structure as drawn. The source made the active and inactive calls. No cut-off for these calls is given here.

How the values were obtained:
[1] = target: T1, Protein-serine O-palmitoleoyltransferase porcupine (Homo sapiens, UniProt Q9H237); test: Inhibition of porcupine (unknown origin) expressed in HEK293-STF3A cells assessed as inhibition of Wnt signaling by measuring decrease in beta-catenin-mediated transcriptional activity after 24 hrs by Steady-Glo luciferase assay; type: cell-based
T1 sequence (Q9H237 whole entry): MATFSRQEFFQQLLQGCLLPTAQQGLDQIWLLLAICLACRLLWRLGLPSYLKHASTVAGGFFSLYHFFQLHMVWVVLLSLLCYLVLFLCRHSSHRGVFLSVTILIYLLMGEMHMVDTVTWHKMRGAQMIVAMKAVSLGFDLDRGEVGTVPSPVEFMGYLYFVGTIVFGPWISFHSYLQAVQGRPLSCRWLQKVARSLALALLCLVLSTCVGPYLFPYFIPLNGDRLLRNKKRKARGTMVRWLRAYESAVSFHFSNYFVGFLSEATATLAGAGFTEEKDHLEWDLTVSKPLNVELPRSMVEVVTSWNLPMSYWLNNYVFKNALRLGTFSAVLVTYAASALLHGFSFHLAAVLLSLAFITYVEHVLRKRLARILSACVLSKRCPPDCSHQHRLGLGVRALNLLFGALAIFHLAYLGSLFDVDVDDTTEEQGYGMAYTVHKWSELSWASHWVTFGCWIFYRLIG
Outline: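 HEK293-STF3A cells, 2 × 10⁴ per well, incubated overnight at 37 °C. Serially diluted compound added at final 50 μM to 1.5 nM. After 1 day, Steady-Glo luciferase added for 10 min at room temperature and luminescence read. IC50 derived from the dilution series.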

[2] = Intrinsic clearance in mouse liver microsomes; type: ADME, microsome; conditions: read-out: CLH
Cytochrome P450 3A4 = Cytochrome P450 3A4 (Homo sapiens, UniProt P08684); test: Inhibition of CYP3A4 (unknown origin)
Cytochrome P450 2D6 = Cytochrome P450 2D6 (Homo sapiens, UniProt P10635); test: Inhibition of CYP2D6 (unknown origin)
[3] = Thermodynamic solubility of the compound at pH 7.4; type: physicochemical; conditions: buffer, read-out: Therm_solubility
Outline: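 Compound at 500 μM from DMSO stock in pH 7.4 buffer, 1.0% DMSO. Incubated 18 h, then vacuum filtered. Filtrate mixed 1:1 with 1-propanol and quantified by UV spectroscopy.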

[4] = Permeability of the compound at pH 7.4 by PAMPA assay; type: physicochemical; conditions: read-out: permeability
HT-1080 = test: Inhibition of luciferase expression in human HT1080 cells after 24 hrs; type: functional, cell-based
Outline: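 HT1080 cells seeded at 150 000 per well a day before transfection. Transfected with control or murine PORCN plasmid (100 ng) plus Wnt/β-catenin reporter (550 ng) and Wnt3a (50 ng). Treated with serial dilutions from 625 to 0.2 nM at 0.1% DMSO final. Luciferase measured in lysate 24 h post-transfection.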

[5] = target: T2, Protein-serine O-palmitoleoyltransferase porcupine (Homo sapiens) (UniProt Q9H237); test: Inhibition of PORCN-mediated V5-tagged Wnt3A palmitoylation in human HeLa cells at 100 nM measured after over night incubation by Western blot analysis; type: cell-based
T2 sequence (whole entry): T1 sequence (Q9H237 whole entry)
Outline: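 HeLa cells seeded 3 × 10⁶ per 10 cm dish, overnight at 37 °C, then transfected with 5 μg pcDNA3.2/V5-Wnt3a. After 6 h, washed and given 100 μM ω-alkynyl palmitate in medium with 5% fatty-acid-free BSA plus compound (100 nM) or DMSO, overnight at 37 °C. From 600 μg lysate, V5-Wnt3a was immunoprecipitated and click-reacted with biotin azide. Blot read-outs: anti-V5/anti-mouse Dylight 680 for total, streptavidin-Dylight 800 for acylated.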

Mus musculus [6] = test: Antitumor activity in Balb/c mouse MMTV-Wnt1 model assessed as tumor growth inhibition at 1 mg/kg administered once daily for 14 days via oral gavage relative to vehicle treated control; type: functional; conditions: 336 h, read-out: TGI
Outline: (§1)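 Orthotopic MMTV-Wnt1 tumor fragments implanted in mammary fat pads of Balb/c nude mice. Dosing began 14 days later (day 1), with 10 mice per group and mean tumor volume 103–107 mm³. Oral gavage once daily for 14 days at 10 mL/kg in 50% PEG 400/deionized water. Doses were 1, 3 or 10 mg/kg. Caliper volumes gave %TGI versus vehicle at day 14. Statistics by one-way ANOVA with Dunnett's test.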

Mus musculus [7] = test: Antitumor activity in Balb/c mouse MMTV-Wnt1 model assessed as tumor growth inhibition at 3 mg/kg administered once daily for 14 days via oral gavage relative to vehicle treated control; type: functional; conditions: 336 h, read-out: TGI; outline: as §1
Mus musculus [8] = test: Antitumor activity in Balb/c mouse MMTV-Wnt1 model assessed as tumor growth inhibition at 10 mg/kg administered once daily for 14 days via oral gavage relative to vehicle treated control; type: functional; conditions: 336 h, read-out: TGI; outline: as §1
Mus musculus [9] = test: Antitumor activity in Balb/c mouse MMTV-Wnt1 model assessed as tumor growth inhibition administered once daily for 14 days via oral gavage; type: functional; outline: as §1
[10] = Oral bioavailability in mouse at 5 mg/kg; type: ADME, organism-based; conditions: in vivo
[11] = Cmax in mouse at 5 mg/kg, po; type: ADME, organism-based; design: dose 5 mg/kg, route oral; conditions: in vivo
[12] = Half life in mouse at 1 mg/kg, iv; type: ADME, organism-based; conditions: in vivo
[13] = AUC (0 to last) in mouse at 5 mg/kg, po; type: ADME, organism-based; design: dose 5 mg/kg, time 0 - last, route oral; conditions: in vivo
[14] = target: T3, Protein-serine O-palmitoleoyltransferase porcupine (Mus musculus) (UniProt Q9JJJ7); conditions: 0.2 to 625 nM
T3 sequence (whole entry): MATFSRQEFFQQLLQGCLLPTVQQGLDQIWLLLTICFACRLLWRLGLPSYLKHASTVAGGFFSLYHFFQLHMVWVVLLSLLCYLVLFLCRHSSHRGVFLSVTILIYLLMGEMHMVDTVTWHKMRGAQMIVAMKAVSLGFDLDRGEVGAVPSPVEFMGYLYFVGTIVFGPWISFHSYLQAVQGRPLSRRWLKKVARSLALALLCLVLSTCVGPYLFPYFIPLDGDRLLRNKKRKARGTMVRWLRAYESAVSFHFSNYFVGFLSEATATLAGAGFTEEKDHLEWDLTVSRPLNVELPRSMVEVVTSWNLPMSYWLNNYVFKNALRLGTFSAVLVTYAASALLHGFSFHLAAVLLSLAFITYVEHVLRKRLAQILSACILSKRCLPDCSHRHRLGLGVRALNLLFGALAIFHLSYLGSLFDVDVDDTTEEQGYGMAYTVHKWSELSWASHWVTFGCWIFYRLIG

HEK293 = test: Inhibition of beta-catenin-mediated transcriptional activity in Wnt3A knock out HEK293-STF cells preincubated for 4 hrs followed by Wnt-3A conditioned medium addition measured after 24 hrs by Steady-Glo luciferase assay; conditions: Homo sapiens
[15] = Cytotoxicity against HEK293 cells assessed as cell viability after 1 day by CellTiter-Glo luminescent assay; conditions: human
[16] = Oral bioavailability in mouse; type: ADME, organism-based; conditions: in vivo

Cytochrome P450 2D6, sequence (P10635 whole entry): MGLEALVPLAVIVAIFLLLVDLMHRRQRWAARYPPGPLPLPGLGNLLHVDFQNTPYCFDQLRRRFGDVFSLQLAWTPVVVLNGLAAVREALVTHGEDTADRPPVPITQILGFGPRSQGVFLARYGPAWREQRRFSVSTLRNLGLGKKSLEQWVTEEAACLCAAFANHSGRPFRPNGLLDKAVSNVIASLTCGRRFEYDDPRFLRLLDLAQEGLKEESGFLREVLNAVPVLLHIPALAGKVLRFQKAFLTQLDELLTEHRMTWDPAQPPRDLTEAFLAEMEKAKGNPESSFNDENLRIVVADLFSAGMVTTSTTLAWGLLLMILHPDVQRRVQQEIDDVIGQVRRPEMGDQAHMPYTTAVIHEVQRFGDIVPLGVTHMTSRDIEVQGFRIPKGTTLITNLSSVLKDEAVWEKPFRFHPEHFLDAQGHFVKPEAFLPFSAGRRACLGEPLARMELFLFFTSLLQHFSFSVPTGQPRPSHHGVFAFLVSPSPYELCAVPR
Cytochrome P450 3A4, sequence (P08684 whole entry): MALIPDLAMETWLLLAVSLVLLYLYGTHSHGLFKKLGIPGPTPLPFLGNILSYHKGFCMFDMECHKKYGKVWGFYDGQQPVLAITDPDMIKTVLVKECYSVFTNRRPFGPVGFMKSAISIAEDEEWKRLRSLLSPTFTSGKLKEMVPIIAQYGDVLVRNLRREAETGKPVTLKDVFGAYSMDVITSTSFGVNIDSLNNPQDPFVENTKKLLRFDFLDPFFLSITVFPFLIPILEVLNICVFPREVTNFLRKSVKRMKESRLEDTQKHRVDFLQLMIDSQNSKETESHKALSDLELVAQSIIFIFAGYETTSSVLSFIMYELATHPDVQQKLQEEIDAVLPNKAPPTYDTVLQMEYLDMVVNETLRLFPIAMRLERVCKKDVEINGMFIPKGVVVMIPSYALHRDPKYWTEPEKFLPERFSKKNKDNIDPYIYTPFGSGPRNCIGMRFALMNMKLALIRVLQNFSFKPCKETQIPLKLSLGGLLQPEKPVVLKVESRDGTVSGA

SMILES	IC50 [1]	microsomal CLint [2]	IC50 (Cytochrome P450 3A4)	IC50 (Cytochrome P450 2D6)	also measured
O=C(COc1ccc(-c2ccn[nH]2)cc1)Nc1ccc(-c2ccccc2)cc1	> 50000 nM	–	–	–	–
C[C@H](Nc1ccc(-n2ccnc2)cc1)C(=O)Nc1ccc(-c2ccccc2)cn1	5 nM	3.5 µL/min/mg	–	–	–
O=C(Nc1ccc(-c2ccccc2)cc1)[C@H]1CCCN1c1ccc(-n2ccnc2)cc1	33000 nM	–	–	–	–
O=C(COc1ccc(-c2cnco2)cc1)Nc1ccc(-c2ccccc2)cc1	42 nM	–	> 20000 nM	> 20000 nM	–
O=C(COc1ccc(-n2cccc2)cc1)Nc1ccc(-c2ccccc2)cc1	> 50000 nM	–	–	–	–
Cc1nccn1-c1ccc(OCC(=O)Nc2ccc(-c3ccccc3)cc2)cc1	2 nM	–	5200 nM	1900 nM	–
C[C@H](Oc1ccc(-n2ccnc2)cc1)C(=O)Nc1ccc(-c2ccccc2)cc1	7 nM	85 µL/min/mg	–	–	–
C[C@H](Nc1ccc(-c2ccnn2C)nc1)C(=O)Nc1ccc(-c2ccccc2)cn1	1 nM	8 µL/min/mg	> 20000 nM	> 20000 nM	solubility thermodynamic [3]: 4 µg/mL (≈ 10 µM); Papp [4]: 113 ×10⁻⁶ cm/s
C[C@@H](Nc1ccc(-n2ccnc2)cc1)C(=O)Nc1ccc(-c2ccccc2)cn1	689 nM	12 µL/min/mg	–	–	–
O=C(Nc1ccc(-c2ccccc2)cc1)[C@@H]1CCCN1c1ccc(-n2ccnc2)cc1	40 nM	18 µL/min/mg	–	–	–
O=C(CNc1ccc(-n2ccnc2)cc1)Nc1ccc(-c2ccccc2)cc1	30 nM	11 µL/min/mg	–	–	–
C[C@H](Nc1ccc(-c2ccnn2C)nc1)C(=O)Nc1ccc(-c2cccnc2)cn1	1 nM	8 µL/min/mg	> 20000 nM	8000 nM	inhibition (HT-1080): Dose-dependent effect; solubility thermodynamic [3]: 72.5 µg/mL (≈ 181 µM); Papp [4]: 50.6 ×10⁻⁶ cm/s; inhibition [5]: Active; inhibition in vivo at 1 mg/kg (Mus musculus [6]): 50%; inhibition in vivo at 3 mg/kg (Mus musculus [7]): 71%; inhibition in vivo at 10 mg/kg (Mus musculus [8]): 91%; TGI (Mus musculus [9]): Dose-dependent effect; bioavailability [10]: 106%; Cmax [11]: 4270 ng/mL; half-life [12]: 1.9 h; AUC(0-t) [13]: 12300 ng·h/mL; inhibition [14]: Active
O=C(COc1ccc(-n2ccnc2)cc1)Nc1ccc(-c2ccccc2)cc1	15 to 19 nM	37 µL/min/mg	–	–	IC50 (HEK293): > 30000 nM; CC50 at 24 h [15]: > 50000 nM; solubility thermodynamic [3]: < 1 µg/mL; Papp [4]: < 1 ×10⁻⁶ cm/s; bioavailability [16]: < 1%; inhibition [5]: Active
Cn1nccc1-c1ccc(OCC(=O)Nc2ccc(-c3ccccc3)cc2)cc1	4 nM	–	> 20000 nM	> 20000 nM	–
C[C@@H](Oc1ccc(-n2ccnc2)cc1)C(=O)Nc1ccc(-c2ccccc2)cc1	130 nM	63 µL/min/mg	–	–	inhibition [5]: Active
C[C@H](Nc1ccc(-c2ccnn2C)nc1)C(=O)Nc1ccc(-c2cccnc2)nc1	10 nM	8 µL/min/mg	> 20000 nM	3300 nM	solubility thermodynamic [3]: 102 µg/mL (≈ 255 µM); Papp [4]: 26.8 ×10⁻⁶ cm/s
